Experiments:
[1] = tested on: Vero cells; test: Initial cytotoxicity study; format: cell-based, African green monkey; conditions: at 100 μM concentration
Method in brief: (§1)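 Confluent monolayers in triplicate wells of 24-well plates, exposed to compounds diluted from 0.1M DMSO stocks in growth medium (final 10−4 M to 10−8 M). A DMSO co-solvent control was run for each dilution and compared with cell controls. Cytotoxicity scored by abnormal morphology: clumping, detachment or rounding up of cells. Scored +/−.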

[2] = tested on: HSV-1 McKrae strain; test: Plaque reduction assay, HSV-1 in Vero cells; format: cell-based, herpes simplex virus type 1; conditions: Human alphaherpesvirus 1, Vero, 96 h
Method in brief: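 Confluent Vero monolayers in 24-well plates infected with 100 pfu McKrae strain per well, adsorbed 1 h at 37°C, washed with Hanks' BSS. Agar overlay containing compound dilutions applied to triplicate wells, alongside triplicate cell and virus controls. Day 4: methanol:acetic acid (3:1) fixation, 1% crystal violet stain, plaque count. IC50 calculated from dose-response plots; selectivity index taken as TC50/IC50.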

[3] = tested on: A549 cells; test: Initial cytotoxicity study; format: cell-based, Human; conditions: at 100 μM concentration
Method in brief: as §1

SMILES: Nc1nc2c(ncn2COCCO)c(=O)[nH]1 [Acyclovir, acyclovir]
- Cytotoxicity [1]: − (Vero cells)
- IC50 [2]: 1800 nM

SMILES: Nc1ccn(C[C@@H](CO)OCP(=O)(O)O)c(=O)n1 [Cidofovir]
- Cytotoxicity [3]: − (A549 cells)

— PMC7125830 (Antiviral Research, 1999)
